This is one part of the list. Activity calls are given as the source filed them.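 Rule for the calls, unless noted: active = substances whose mean melting-temperature shift, as a percentage of the reference inhibitor's shift, reaches about 5.3% (limit read from the data); inactive = the rest.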

The target in experiment [1] is Carboxy-terminal domain RNA polymerase II polypeptide A small phosphatase 1 (Homo sapiens) (UniProt Q9GZU7). Kind of experiment: SCP1 melting temperature change from compounds – biophysical, differential scanning fluorimetry, orthogonal assay for Scp-1 inhibitor project, confirmation (AID 540329).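 Note: 0% = Tm of DMSO wells and 100% = Tm with sodium orthovanadate.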 The conditions noted are these: Recombinant SCP1, Sypro Orange thermal shift Tm; at 40 µM; stronger effect = higher value. An outline of the steps: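 Test system: human Scp-1 phosphatase catalytic domain, residues 76-261. Input: Scp-1 from 10 µM stock. Incubation: Heating 20-95 °C, 0.03 °C/s ramp. Control set: vanadate reference. Buffer or medium: Tris acetate buffer at pH 5.5, with MgCl2 and Tween-20. Detection: differential scanning fluorimetry.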
Chain of Carboxy-terminal domain RNA polymerase II polypeptide A small phosphatase 1 (Homo sapiens) (Q9GZU7 76-261 limits assumed): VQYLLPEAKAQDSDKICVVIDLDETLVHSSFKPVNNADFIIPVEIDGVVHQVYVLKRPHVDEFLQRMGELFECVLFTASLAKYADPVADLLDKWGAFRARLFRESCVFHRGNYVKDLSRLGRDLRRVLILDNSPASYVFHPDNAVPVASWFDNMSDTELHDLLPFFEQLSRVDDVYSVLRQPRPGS
(Differential scanning fluorimetry follows unfolding on heating by fluorescence.)

Experiment [2] in a line: Brca1-Bard1 BiLC signal decrease – luminescence, single concentration, counter-screen for Mdm2/MdmX interaction inhibitor project, confirmation (AID 504668; call rule not given here). The settings on record: Brca1/Bard1 bimolecular luciferase complementation counterscreen, at 8 µM, stronger effect = higher value. A general note: Counterscreens check selectivity or assay interference.
The target of experiment [3] is Tumor necrosis factor receptor superfamily member 10B (Homo sapiens) (UniProt O14763). Kind of experiment: viability loss of caspase-8 NB7 cells with TRAIL – with/without TRAIL, luminescence panel, confirmation (AID 651596; in the data active = activity above about 50%). The settings on record: NB7 neuroblastoma + caspase-8, TRAIL sensitization, NB7 Caspase-8, with TRAIL, mean of runs, at 10 µM, stronger effect = higher value.
Chain of Tumor necrosis factor receptor superfamily member 10B (Homo sapiens) (O14763 whole entry, looked up): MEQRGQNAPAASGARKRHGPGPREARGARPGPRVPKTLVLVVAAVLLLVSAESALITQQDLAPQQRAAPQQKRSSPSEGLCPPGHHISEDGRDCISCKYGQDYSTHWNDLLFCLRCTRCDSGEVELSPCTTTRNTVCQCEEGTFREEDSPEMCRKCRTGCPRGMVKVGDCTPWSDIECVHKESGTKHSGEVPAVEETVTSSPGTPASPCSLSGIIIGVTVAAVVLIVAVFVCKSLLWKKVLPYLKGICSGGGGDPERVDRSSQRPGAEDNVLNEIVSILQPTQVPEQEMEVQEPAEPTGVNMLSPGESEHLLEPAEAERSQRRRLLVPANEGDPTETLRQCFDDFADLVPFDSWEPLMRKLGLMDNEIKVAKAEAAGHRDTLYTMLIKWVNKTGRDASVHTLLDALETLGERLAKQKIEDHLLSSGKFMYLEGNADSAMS

Test in experiment [4]: as above
The settings on record: NB7 neuroblastoma + caspase-8, without TRAIL, NB7 Caspase-8, without TRAIL, mean of runs, at 10 µM.

In experiment [5] the target is Tumor necrosis factor receptor superfamily member 10B (Homo sapiens) (UniProt O14763). Kind of experiment: compound enhancement of TRAIL-induced cell killing – NB7 cells plus caspase-8, luminescence, panel, dose response (AID 652002). The conditions noted are these: NB7 neuroblastoma +caspase-8, TRAIL sensitization, luminescence viability, NB7+Caspase-8, with TRAIL, run 1; at 12.5 µM (top of the series).

For experiment [6] the target is unchanged. The description is as above. The conditions noted are these: NB7 neuroblastoma +caspase-8, TRAIL sensitization, luminescence viability, NB7+Caspase-8, with TRAIL, run 2; at 12.5 µM (top of the series).
Test in experiment [7]: as above
The settings on record: NB7 neuroblastoma +caspase-8, no TRAIL, compound-alone cytotoxicity counter-screen, luminescence viability, NB7+Caspase-8, run 1; at 12.5 µM (top of the series) unless noted.

Test in experiment [8]: as above
The conditions noted are these: NB7 neuroblastoma +caspase-8, no TRAIL, compound-alone cytotoxicity counter-screen, luminescence viability, NB7+Caspase-8, run 2; at 12.5 µM (top of the series) unless noted.

`CC[n+]1c(C)n(-c2ccccc2)c2ccc(NC(C)=O)cc21`: the thermal shift relative to vanadate control in experiment [1] was -13.8% (inactive).

For `N#Cc1ccccc1CN1C(=O)S/C(=C/c2cccn2-c2cccc(C(=O)O)c2)C1=O`, the thermal shift relative to vanadate control in experiment [1] was 1.96% (inactive). In the case of `CO/N=C(\C(=O)N[C@@H]1C(=O)N2C(C(=O)O)=C(COC(C)=O)CS[C@H]12)c1csc(N)n1` (stereo in doubt), the thermal shift relative to vanadate control in experiment [1] was -5.16% (inactive).

With `CC1CCN(c2ccc(S(=O)(=O)Nc3cc(C(=O)O)cc(C(=O)O)c3)cc2[N+](=O)[O-])CC1`, the thermal shift relative to vanadate control in experiment [1] is 15% (active). As for `Cc1nn(-c2cc(Cl)ccc2N)c(=O)c2ccccc12`, the thermal shift relative to vanadate control in experiment [1] was -6.02% (inactive). As for `O=C(CCC(=O)N/N=C/c1ccc(Br)o1)N/N=C/c1ccc(Br)o1`, in experiment [1], the thermal shift relative to vanadate control was -1.53% (inactive). As for `Cc1ccc(Cc2nnc(SCC(=O)Nc3ccc(C)cc3C)[nH]c2=O)cc1`, the thermal shift relative to vanadate control in experiment [1] is 4.55% (inactive).

For `N#Cc1c(-c2cccs2)nc(SCC(=O)c2ccc(Br)cc2)[nH]c1=O`, the thermal shift relative to vanadate control in experiment [1] was -2.02% (inactive). For orientation: inhibition means the drop in the measured response relative to a control, in per cent. Regarding `CCCCCCc1cc2cc(S(=O)(=O)c3ccc(F)c(Cl)c3)c(=O)oc2cc1O`, the inhibition in experiment [2] is 27.6% (active). The activity in experiment [3] worked out at 55.4%; in experiment [4] it was 40%. For the same compound, the activity, % sensitization in experiment [5] was -8.78%; in experiment [6], -2.26%; in experiment [7], -6.43%; in experiment [8], -24.8%. Take `CCCCCc1cc(=O)oc2c(C(CCN3CCCCC3)c3cc(OC)c(OC)c(OC)c3)c(OC)cc(OC)c12` (stereo not drawn): the inhibition in experiment [2] was 26.6% (active). Further, the activity in experiment [3] is 45.4%; in experiment [4], 36.5%.

Turning to `O=C(CCS(=O)(=O)c1ccc(Br)cc1)NCCc1ccc(Cl)cc1`, the thermal shift relative to vanadate control in experiment [1] was 1.56% (inactive). Regarding `Cc1ccc(NC(=O)CSc2nc3ccc(Nc4nc(N5CCOCC5)nc(N5CCOCC5)n4)cc3s2)cc1`, the inhibition in experiment [2] is 26.2% (active). Moreover, the activity in experiment [3] came to 58.1%; in experiment [4], 40.5%. Further, the activity, % sensitization in experiment [5] was -7.95%; in experiment [6], -11.3%; in experiment [7], -21% [at 6.25 µM]; in experiment [8] it was -31.8%. Turning to `CCOc1ccccc1/C=c1\sc2nc(-c3ccco3)nn2c1=O`, in experiment [1], the thermal shift relative to vanadate control is 4.79% (inactive). For the compound `ON=C1/C(=N\O)CC2(C/C1=N/O)OCCO2`, the thermal shift relative to vanadate control in experiment [1] was 4.94% (inactive). With `O=C(COC(=O)c1cnc(Cl)c(Cl)c1)NCc1ccco1`, in experiment [1], the thermal shift relative to vanadate control was -1.58% (inactive). In the case of `O=C(Cn1cc(/C=N/NC(=O)c2cccc(C(F)(F)F)c2)c2ccccc21)Nc1ccc(F)cc1`, the thermal shift relative to vanadate control in experiment [1] was 10.6% (active). `O=C(COC(=O)c1ccccc1O)NCc1ccco1`: in experiment [1], the thermal shift relative to vanadate control was -13.8% (inactive). Take `CCCCCN1CC(O)=C(c2nc(-c3ccc(Cl)cc3)cs2)C1=N`: the thermal shift relative to vanadate control in experiment [1] is -7.73% (inactive). For `CCOC(=O)C1=C(C)c2ccccc2OC1(C)C(=O)OCC` (stereo not drawn), the thermal shift relative to vanadate control in experiment [1] is -2.89% (inactive). `N#CC1(NC(=O)Cn2ncc(Cl)c(Cl)c2=O)CCCCC1`: the inhibition in experiment [2] was 29.6% (active). Further, the activity in experiment [3] came out at 98.5%; in experiment [4] it was 99.2%.

As for `Nn1cnnc1N/N=C/c1cc([N+](=O)[O-])c(Cl)cc1Cl`, the thermal shift relative to vanadate control in experiment [1] was -3.64% (inactive). Consider `COc1ccccc1C(=O)Nc1nc(-c2ccc(S(=O)(=O)N3CCOCC3)cc2)cs1`, for which the inhibition in experiment [2] was 29.5% (active). Further, the activity in experiment [3] amounted to 89.5%; in experiment [4], 80.6%. For the compound `CCCCCc1cc(=O)oc2c(C(CCN(CC)CC)c3cc(OC)c(OC)c(OC)c3)c(OC)cc(OC)c12` (stereo not drawn), the inhibition in experiment [2] is 32% (active). Besides, the activity in experiment [3] stood at 52.9%; in experiment [4], 54.7%. For the same compound, the activity, % sensitization in experiment [5] is -8.61%; in experiment [6], 49.1%; in experiment [7], -1%; in experiment [8], 3.69%.

`CS(=O)(=O)C1=NN2C(=N)/C(=C\c3ccc(OCCOc4ccccc4)cc3)C(=O)N=C2S1`: the thermal shift relative to vanadate control in experiment [1] was 280% (active). Regarding `C[n+]1ccc(C(=O)NCc2ccccc2)cc1`, the thermal shift relative to vanadate control in experiment [1] is -7.9% (inactive).

With `Cc1oc2c(C)c3oc(=O)c(CC(=O)N[C@@H](CC(C)C)C(=O)N[C@@H](Cc4ccccc4)C(=O)O)c(C)c3cc2c1C`, the thermal shift relative to vanadate control in experiment [1] is -12.3% (inactive).

In the case of `CNS(=O)(=O)c1cccc(C(=O)OCC(=O)N2c3ccccc3NC(=O)C2(C)C)c1`, in experiment [1], the thermal shift relative to vanadate control is 0.5% (inactive). Regarding `COc1ccc(OCC(=O)NNC(=O)c2ccc(-c3ccccc3)cc2)cc1`, the thermal shift relative to vanadate control in experiment [1] was 2.47% (inactive).

With `C[C@H](CO)N1C[C@H](C)[C@H](CN(C)C(=O)Nc2ccc(C(F)(F)F)cc2)Oc2c(NC(=O)c3ccncc3)cccc2C1=O`, in experiment [1], the thermal shift relative to vanadate control is 1.36% (inactive).

`Cc1cc(NC(=O)c2cncc(Br)c2)ccc1NC(=O)c1cc2ccccc2o1`: the inhibition in experiment [2] is 28.6% (active). Further, the values for the activity in experiment [3] and in experiment [4] were 58.9% and 13.3%, respectively. Also, the activity, % sensitization in experiment [5] turned out to be 7.53%; in experiment [6] it was 53.9%; in experiment [7] it was 12.3%; in experiment [8], 28.1%. Consider `Cc1ccc(/C=C/C(=O)Nc2ccc([N+](=O)[O-])c(NC(=O)/C=C/c3ccc(C)o3)c2)o1`, for which, in experiment [1], the thermal shift relative to vanadate control was 11% (active). With `O=c1[nH]n(-c2ccc([N+](=O)[O-])cc2)c(=O)c2ccccc12`, the thermal shift relative to vanadate control in experiment [1] was 2.78% (inactive). Still for that read-out and setting: the figure for `COc1cccc2cc(-c3cc(=O)oc4cc(C)c(O)cc34)oc12` is -12.5% (inactive); for `Cc1ccc(SCC(=O)NC(=O)NCc2ccco2)c(C)c1` it is -1.14% (inactive); for `CCCc1nc(-c2cc3cc(C)ccc3[nH]c2=O)no1` it is -30.4% (inactive). Consider `CCOC(=O)c1sc(NC(=O)c2cc(-c3ccccc3C)nc3ccccc23)c(C#N)c1C`, for which, in experiment [2], the inhibition was 32.4% (active). Besides, the activity was 54.4% in experiment [3] and 40.4% in experiment [4]. Also, the activity, % sensitization in experiment [5] is 16.7%; in experiment [6], -4.14%; in experiment [7], 4.11%; in experiment [8], -11.3%. As to `COCCCn1c(Cc2csc(Nc3cccc(Cl)c3)n2)nnc1SCC(=O)OC1CCCCC1`, the thermal shift relative to vanadate control in experiment [1] is -0.65% (inactive). Still for that read-out and setting: the figure for `COc1ccc(Cl)cc1NC(=O)CCS(=O)(=O)c1ccc(Br)cc1` is 3.48% (inactive). Regarding `COc1ccc(Cl)cc1C=CC=NNC(=O)c1ccncc1`, the thermal shift relative to vanadate control in experiment [1] was -17.4% (inactive).

Regarding `Cc1ccc(C(=O)NNC(=O)c2cc3cc4ccccc4nc3s2)cc1`, in experiment [1], the thermal shift relative to vanadate control is -10.9% (inactive). Turning to `Cc1cc(/C=C2\SC(=O)N(C)C2=O)c(C)n1-c1cccc(C(=O)O)c1`, in experiment [1], the thermal shift relative to vanadate control was 1.65% (inactive). Regarding `Cc1ccc(CCNC(=O)c2ccc3nc4ccccc4c(=O)n3c2)cc1`, the thermal shift relative to vanadate control in experiment [1] was -6.77% (inactive). In the case of `Cc1ccccc1NC(=O)CN1C(=O)N/C(=C\c2cccn2-c2cccc(C(=O)O)c2)C1=O`, the thermal shift relative to vanadate control in experiment [1] was 7.04% (active).

Regarding `Cc1ccc(CCCOC(=O)C[N+]2(C)CCCC2)cc1`, in experiment [1], the thermal shift relative to vanadate control is -9.83% (inactive). The same measure, in the same setting: the figure for `CCc1ccc(NC(=O)CS(=O)CC(=O)NCCCc2ccccc2)cc1` (stereo not drawn) is -12.5% (inactive); for `O=C(COC(=O)c1ccc(F)cc1F)Nc1ncccn1` it is 1.27% (inactive). As for `Cc1c(CCC(=O)O)c(=O)oc2cc(OCc3ccc(Br)cc3)ccc12`, the thermal shift relative to vanadate control in experiment [1] is -18.2% (inactive).
